Experimental findings from ChEMBL document CHEMBL1139831, “The influence of modifications in imide fragment structure on 5-HT(1A) and 5-HT(7) receptor affinity and in vivo pharmacological properties of some new 1-(m-trifluoromethylphenyl)piperazines” (Bioorg Med Chem, 2007) are described below.

Assay [1] can be described thus: Displacement of [3H]prazosin from adrenergic alpha1 receptor in rat cortical membranes. It is filed as cell membranes, Membrane. The gist of the method:
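Rat cortical membranes with [3H]-prazosin; phentolamine defines nonspecific binding. 7–9 drug concentrations in triplicate, at least three separate experiments; stopped by GF/B filtration with three ice-cold buffer washes, bound radioactivity by liquid scintillation counting; Ki from non-linear regression and Cheng-Prusoff equation.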

The test system of assay [2] is Mus musculus. The assay is described as follows: Effect on locomotor activity in Swiss Albino mouse assessed as number of crossings in 30 mins at 5 mg/kg administered 30 mins before the test. It counts as functional. In a few lines:
(§1)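 Male Albino Swiss mice given compound ip (1% Tween 80, 10 ml/kg) 30 min before placement singly in plastic cages in a multichannel photobeam activity monitor; ambulation crossings counted over the first 6 min and over a 30 min session. n = 9-10 per group; ANOVA then Dunnett's test.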

Assay [3] concerns Mus musculus. In words: Effect on locomotor activity in Swiss Albino mouse assessed as number of crossings in 6 mins at 5 mg/kg administered 30 mins before the test. It counts as functional. In a few lines: (§2)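 Male Albino Swiss mice (24–28 g) given compound ip (suspension in 1% aqueous Tween 80, 10 ml/kg). Animals housed singly in plastic cages in a multichannel photobeam activity monitor. Ambulation crossings counted over first 6 min and over 30-min session. n = 9-10/group; one-way ANOVA then Dunnett's test.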

The target in assay [4] is 5-hydroxytryptamine receptor 7 (Homo sapiens, UniProt P34969). In words: Displacement of [3H]5-CT from human 5HT7 expressed in HEK293 cells. It counts as cell-based. In a few lines: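 HEK293 cells stably transfected with human 5-HT7(b) cDNA; membranes (10 µg protein) incubated 1 h at 37 °C in 50 mM Tris-HCl pH 7.4 with 4 mM MgCl2, 0.1 mM pargyline, 0.1% ascorbic acid, 0.5 nM [3H]-5-CT and 7–9 test concentrations in triplicate; 10 µM 5-HT defines nonspecific binding. GF/B filtration, scintillation counting; Ki via Cheng-Prusoff from ≥3 experiments.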
Chain of 5-hydroxytryptamine receptor 7 (P34969 whole entry): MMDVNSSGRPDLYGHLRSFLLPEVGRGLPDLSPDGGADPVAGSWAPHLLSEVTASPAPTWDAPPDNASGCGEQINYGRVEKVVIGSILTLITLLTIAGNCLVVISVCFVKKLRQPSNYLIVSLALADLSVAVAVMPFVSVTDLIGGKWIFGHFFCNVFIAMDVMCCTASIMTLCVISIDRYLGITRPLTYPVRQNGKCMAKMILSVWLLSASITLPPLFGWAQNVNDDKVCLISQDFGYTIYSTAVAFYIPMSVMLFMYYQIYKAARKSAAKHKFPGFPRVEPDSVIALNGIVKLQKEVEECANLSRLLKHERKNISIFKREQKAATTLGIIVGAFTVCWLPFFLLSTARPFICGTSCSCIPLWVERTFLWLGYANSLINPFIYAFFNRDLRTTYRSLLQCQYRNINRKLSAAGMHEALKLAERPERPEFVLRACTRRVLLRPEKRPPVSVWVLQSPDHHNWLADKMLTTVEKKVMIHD
(Loss of bound radioactivity is the signal in a displacement assay; it reports binding, not function.)

Assay [5] deals with Mus musculus. The assay is described as follows: Antidepressant activity in Swiss Albino mouse assessed as immobility time during final 4 mins of 6 mins session at 5 mg/kg administered 30 mins before the test by forced-swimming test. It counts as functional. In a few lines:
(§3)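 Male Albino Swiss mice (24–28 g), compound given ip in 1% aqueous Tween 80 (10 ml/kg), 30 min before test. Mouse placed singly in glass cylinder (25 cm high, 10 cm diameter) holding 6 cm water at 23–25 °C for 6 min; immobility (floating, only small head-keeping movements) timed over last 4 min. n = 9-10 per group; one-way ANOVA then Dunnett's test.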

In assay [6] the test system is Mus musculus. In words: Anxiolytic activity in Swiss Albino mouse assessed as number of punished crossings for 60 secs at 10 mg/kg administered 30 mins before the test by four-plate test. It is filed as functional. In a few lines:
(§4)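 Male Albino Swiss mice (24–28 g), compound suspended in 1% aqueous Tween 80, given ip (10 ml/kg). Mouse placed in box with four metal floor plates, 15 s exploration, then floor electrified (120 V, 0.5 s) at each plate-to-plate crossing, no new shock for 3 s. Punished crossings counted over 60 s. n = 9-10/group; one-way ANOVA then Dunnett's test.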

For assay [7], the system named is Mus musculus. The assay is described as follows: Effect on locomotor activity in Swiss Albino mouse assessed as number of crossings in 30 mins at 10 mg/kg administered 30 mins before the test. It is filed as functional. The gist of the method:
as §1

Assay [8] relates to Mus musculus. In words: Effect on locomotor activity in Swiss Albino mouse assessed as number of crossings in 6 mins at 10 mg/kg administered 30 mins before the test. It counts as functional. The gist of the method:
as §2

For assay [9], the system named is Mus musculus. The assay is described as follows: Anxiolytic activity in Swiss Albino mouse assessed as number of punished crossings for 60 secs at 5 mg/kg administered 30 mins before the test by four-plate test. It is filed as functional. In a few lines: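 Male Albino Swiss mice dosed ip (1% aqueous Tween 80, 10 ml/kg) 30 min beforehand. Opaque box floored with four metal plates; 15 s free exploration, then each plate-to-plate crossing triggers a 0.5 s, 120 V floor shock, with no new shock for 3 s if running continues. Punished crossings counted over 60 s; n = 9-10, ANOVA plus Dunnett's test.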

Assay [10] concerns Mus musculus. The assay is described as follows: Anxiolytic activity in Swiss Albino mouse assessed as number of punished crossings for 60 secs at 2.5 mg/kg administered 30 mins before the test by four-plate test. It is filed as functional. The gist of the method:
as §4

Assay [11] concerns Mus musculus. The assay is described as follows: Antidepressant activity in Swiss Albino mouse assessed as immobility time during final 4 mins of 6 mins session at 10 mg/kg administered 30 mins before the test by forced-swimming test. It is filed as functional. The gist of the method: as §3
Assay [12] is filed under the species Mus musculus. The following applies: Swiss Albino, 10 mg/kg.
The subject of assay [13] is Rattus norvegicus. In words: Effect on lower lip retraction in Wistar rat at 20 mg/kg. It counts as functional. The gist of the method: (§5)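 Male Wistar rats (290–310 g) dosed ip in 1% Tween 80 (2 ml/kg), caged singly; lower lip retraction scored 15, 30 and 45 min after dosing as 0 (incisors not visible), 0.5 (partly) or 1 (completely visible), totals up to 3 per rat. n = 6 per group; one-way ANOVA followed by Dunnett's test.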

For assay [14], the system named is Rattus norvegicus. In words: Effect on 8-OH-DPAT-induced lower lip retraction in Wistar rat at 20 mg/kg. It counts as functional.
The species named for assay [15] is Mus musculus. The following applies: Swiss Albino, 10 mg/kg. The source holds these as a separate data set.
The species entered for assay [16] is Mus musculus. The following applies: Swiss Albino, 10 mg/kg. This is another data set of the same source.
The species entered for assay [17] is Mus musculus. The settings on record: Swiss Albino, 20 mg/kg.
Assay [18] deals with Rattus norvegicus. In words: Effect on 8-OH-DPAT-induced lower lip retraction in Wistar rat at 10 mg/kg. It counts as functional.
The species named for assay [19] is Mus musculus. The settings on record: Swiss Albino, 10 mg/kg. This is another data set of the same source.
The test system of assay [20] is Rattus norvegicus. The assay is described as follows: Effect on lower lip retraction in Wistar rat at 10 mg/kg. It counts as functional. The gist of the method:
as §5

The target in the next assay is D(2) dopamine receptor (Rattus norvegicus, UniProt P61169). The assay is described as follows: Displacement of [3H]spiperone from dopamine D2 receptor in rat striatal membranes. It is filed as cell membranes, Membrane. The gist of the method: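 Competition binding on rat striatal membranes using [3H]-spiperone, butaclamol for nonspecific binding; filtration through GF/B filters and scintillation counting. Run at two compound concentrations, each in triplicate, and affinity expressed as estimated Ki.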
Chain of D(2) dopamine receptor (P61169 whole entry): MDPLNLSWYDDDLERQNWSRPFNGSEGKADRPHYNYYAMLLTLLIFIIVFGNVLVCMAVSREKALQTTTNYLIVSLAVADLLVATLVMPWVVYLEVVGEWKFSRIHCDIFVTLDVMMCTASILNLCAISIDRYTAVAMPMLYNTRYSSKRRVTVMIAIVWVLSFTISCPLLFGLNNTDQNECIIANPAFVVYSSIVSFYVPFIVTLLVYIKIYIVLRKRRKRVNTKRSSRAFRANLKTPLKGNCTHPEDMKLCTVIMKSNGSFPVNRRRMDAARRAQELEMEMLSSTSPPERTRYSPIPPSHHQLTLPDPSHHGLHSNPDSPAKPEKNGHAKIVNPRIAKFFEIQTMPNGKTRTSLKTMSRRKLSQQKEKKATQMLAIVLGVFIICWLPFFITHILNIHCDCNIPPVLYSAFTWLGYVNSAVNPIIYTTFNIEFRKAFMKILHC

Assay [21] deals with T1, 5-hydroxytryptamine receptor 1A (Rattus norvegicus, UniProt P19327).
T1 sequence (P19327 whole entry): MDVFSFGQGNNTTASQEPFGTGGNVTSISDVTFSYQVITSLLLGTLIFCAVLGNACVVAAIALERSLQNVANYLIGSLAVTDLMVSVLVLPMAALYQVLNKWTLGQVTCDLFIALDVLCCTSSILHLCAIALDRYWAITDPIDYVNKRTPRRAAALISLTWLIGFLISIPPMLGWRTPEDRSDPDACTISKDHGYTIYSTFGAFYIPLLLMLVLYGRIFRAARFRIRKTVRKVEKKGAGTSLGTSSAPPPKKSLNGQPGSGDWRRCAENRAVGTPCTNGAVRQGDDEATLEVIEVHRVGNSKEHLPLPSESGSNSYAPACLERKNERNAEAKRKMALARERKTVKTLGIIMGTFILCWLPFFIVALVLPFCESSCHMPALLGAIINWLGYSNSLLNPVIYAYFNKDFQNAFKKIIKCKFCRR
In words: Displacement of [3H]8-OH-DPAT from 5HT1A in rat hippocampal membranes. It is filed as cell membranes, Hippocampus, Membrane. In a few lines: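 Rat hippocampal membranes, [3H]-8-OH-DPAT as radioligand, 5-HT defining nonspecific binding. 7–9 drug concentrations run in triplicate, at least three separate experiments. Filtration through GF/B filters with three ice-cold buffer washes, scintillation counting. Ki from non-linear regression of binding isotherms via Cheng-Prusoff equation.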

The species entered for assay [22] is Mus musculus. The following applies: Swiss Albino, 20 mg/kg. This is another data set of the same source.
The species named for assay [23] is Mus musculus. The settings on record: Swiss Albino, 10 mg/kg. The source holds these as a separate data set.
The species named for assay [24] is Mus musculus. The settings on record: Swiss Albino, 20 mg/kg. The source holds these as a separate data set.
For assay [25], the species on record is Mus musculus. The following applies: Swiss Albino, 20 mg/kg. This is another data set of the same source.
The species entered for assay [26] is Mus musculus. The settings on record: Swiss Albino, 20 mg/kg. This is another data set of the same source.
For assay [27], the species on record is Mus musculus. The following applies: Swiss Albino, 5 mg/kg.
For assay [28], the species on record is Mus musculus. The settings on record: Swiss Albino, 5 mg/kg. This is another data set of the same source.
The species named for assay [29] is Mus musculus. The settings on record: Swiss Albino, 5 mg/kg. The source holds these as a separate data set.
For assay [30], the species on record is Mus musculus. The following applies: Swiss Albino, 5 mg/kg. This is another data set of the same source.
Assay [31] has as its system Rattus norvegicus. The assay is described as follows: Effect on lower lip retraction in Wistar rat at 0.1 mg/kg. It counts as functional. The gist of the method: as §5
In assay [32] the test system is Rattus norvegicus. In words: Effect on 8-OH-DPAT-induced lower lip retraction in Wistar rat at 0.1 mg/kg. It is filed as functional.

With `CC1(C)CC(=O)N(CCCCN2CCN(c3cccc(C(F)(F)F)c3)CC2)C(=O)C1`, the Ki was determined as 127 nM in assay [1] and 46 nM in assay [4]. The Activity was determined as 730.8 with Mus musculus [2]; 121.7 in the assay on Mus musculus [3]; 157.7 s in the assay with Mus musculus [5]; 7.6 with Mus musculus [6]; 265.1 in the assay with Mus musculus [7]; 23 in the assay with Mus musculus [8]. For the same compound, the Activity amounted to 6.9 in the assay on Mus musculus [9], 5.3 in the assay with Mus musculus [10] and 112.1 s in the assay with Mus musculus [11].
With `O=C1C2CC=CCC2C(=O)N1CCCCN1CCN(c2cccc(C(F)(F)F)c2)CC1` (cis isomer), the deltaT is -0.6 °C in the assay listed under Mus musculus [12]; -0.9 °C in the assay filed under Mus musculus [15]; -0.3 °C in the assay listed under Mus musculus [16]; -1.5 °C in the assay listed under Mus musculus [17]; -0.2 °C in the assay filed under Mus musculus [19]; -1.3 °C in the assay listed under Mus musculus [22]. Further, the deltaT is -0.6 °C in the assay listed under Mus musculus [23], -1.2 °C in the assay listed under Mus musculus [24], -1.6 °C in the assay filed under Mus musculus [25] and -1.5 °C in the assay filed under Mus musculus [26]. For the same compound, the Activity in the assay with Rattus norvegicus [13] amounted to 1.8; in the assay with Rattus norvegicus [14], 0.5; in the assay on Rattus norvegicus [18] it was 1.9; in the assay on Rattus norvegicus [20] it was 1.4. The Ki in assay [1] came out at 73 nM; in [4], 31 nM; at D(2) dopamine receptor, 2720 nM; in assay [21], 34 nM.
For `CC1C(=O)N(CCCCN2CCN(c3cccc(C(F)(F)F)c3)CC2)C(=O)C1C` (configuration not stated), the deltaT was -0.2 °C in the assay listed under Mus musculus [12]; 0 °C in the assay listed under Mus musculus [27]; -0.2 °C in the assay listed under Mus musculus [28]; -0.6 °C in the assay filed under Mus musculus [29]; -0.4 °C in the assay filed under Mus musculus [15]; -0.1 °C in the assay listed under Mus musculus [16]. Further, the values for the deltaT in the assay filed under Mus musculus [19] and in the assay listed under Mus musculus [30] were -0.2 °C and -0.4 °C, respectively. The Activity in the assay with Rattus norvegicus [13] is on record as 1.3; in the assay on Rattus norvegicus [14] it was 0.2; in the assay with Rattus norvegicus [18], 1.4; with Rattus norvegicus [20], 1.3. Further, the Ki in assay [1] came out at 48 nM; in assay [4], 107 nM; at D(2) dopamine receptor, 4370 nM; in assay [21], 2.2 nM.
With `COc1ccccc1N1CCN(CCN(C(=O)C2CCCCC2)c2ccccn2)CC1` [WAY-100,635], the Activity with Rattus norvegicus [31] amounted to 0; in the assay on Rattus norvegicus [32], 0.2.

For orientation: Ki means the equilibrium dissociation constant of an inhibitor or competing ligand from its target. Lower therefore signals a stronger hold on the target.
